Bioassay records from PubChem BioAssay.
TRPC6 inhibitor – mouse TRPC6 channel inhibitors, primary screen, cell-based, HEK293, membrane potential dye; ACh-evoked depolarization; stronger effect = lower value; B-score at 10 µM; actives 1.1% (n = 310,000); AID 2553, 2010;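 active means B-score under library mean minus 3 SD, initial fluorescence not abnormally high, positive integrated signal ratio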;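 further: B-score derived from integrated fluorescence ratio over the kinetic read; more negative B-score means stronger inhibition of depolarization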
Target sequence (Q61143 whole entry, looked up): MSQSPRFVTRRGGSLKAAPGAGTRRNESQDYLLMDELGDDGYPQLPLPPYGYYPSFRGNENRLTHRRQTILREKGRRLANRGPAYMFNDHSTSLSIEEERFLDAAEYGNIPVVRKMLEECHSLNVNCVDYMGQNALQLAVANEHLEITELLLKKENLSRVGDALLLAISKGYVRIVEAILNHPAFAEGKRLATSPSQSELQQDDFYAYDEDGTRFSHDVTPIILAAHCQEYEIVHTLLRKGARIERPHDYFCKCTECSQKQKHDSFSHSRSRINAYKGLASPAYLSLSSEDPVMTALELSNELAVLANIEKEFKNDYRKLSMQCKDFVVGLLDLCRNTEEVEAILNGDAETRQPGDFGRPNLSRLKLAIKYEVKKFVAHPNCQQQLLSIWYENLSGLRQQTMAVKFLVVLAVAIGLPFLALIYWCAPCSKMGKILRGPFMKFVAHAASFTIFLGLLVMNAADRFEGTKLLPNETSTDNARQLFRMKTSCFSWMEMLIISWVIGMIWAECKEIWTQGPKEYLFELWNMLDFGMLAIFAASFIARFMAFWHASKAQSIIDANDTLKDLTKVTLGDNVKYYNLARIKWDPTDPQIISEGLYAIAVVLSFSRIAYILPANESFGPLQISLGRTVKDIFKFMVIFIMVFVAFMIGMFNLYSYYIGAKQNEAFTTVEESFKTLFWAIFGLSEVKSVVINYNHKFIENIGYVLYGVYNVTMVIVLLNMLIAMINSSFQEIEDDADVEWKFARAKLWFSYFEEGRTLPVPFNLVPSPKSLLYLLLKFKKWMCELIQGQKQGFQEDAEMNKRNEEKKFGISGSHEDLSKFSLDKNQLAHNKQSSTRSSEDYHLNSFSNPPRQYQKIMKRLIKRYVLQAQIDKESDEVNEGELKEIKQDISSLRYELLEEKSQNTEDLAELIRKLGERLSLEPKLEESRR
TRPC4 agonist – activators of mouse TRPC4 channel, primary screen, Fluo4 calcium, HEK293 TRPC4beta/mu-opioid cells; Short transient receptor potential channel 4 (Mus musculus), Q9QUQ5; Fluo4 calcium fluorescence; stronger effect = higher value; B-score at 10 µM; actives 0.49% (n = 310,000); AID 2237, 2010;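 active means B-score above 5 SD of library B-scores, and initial fluorescence ratio not above library mean plus 5 SD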;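 further: positive B-score marks a calcium rise read as TRPC4 activation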
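Test system: HEK293 cells stably co-expressing mouse TRPC4beta and mu-opioid receptor | Schedule: Fluo4 dye loading 45 min at room temperature, 110 s recording | Measured by: Kinetic Fluo4 calcium fluorescence, 5 s baseline at 1 Hz | Evaluation: B score of integrated ratio | Controls: Buffer (low) and maximal DAMGO (high)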
TRPC4 PAM – positive allosteric modulators of TRPC4, primary screen, cell-based, mouse TRPC4beta, HEK293 mu-opioid, Fluo-4 calcium | AID 2227, 2009 | actives 0.42% (n = 310,000) | Short transient receptor potential channel 4 (Mus musculus), Q9QUQ5 | B-score at 10 µM | DAMGO EC20, Fluo-4 Ca2+ flux; stronger effect = higher value;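 active means B-score of calcium response area above 5 SD of library B-scores, with initial fluorescence ratio within 5 SD of library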;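 further: B-score of integrated fluorescence ratio over time as area under calcium response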
TRPC4 block – inhibitors of mouse TRPC4 channel, primary screen, Fluo4 calcium, HEK293 TRPC4beta/mu-opioid cells. DAMGO-evoked Fluo4 calcium flux; stronger effect = lower value. AID 2247, 2010. Short transient receptor potential channel 4 (Mus musculus), Q9QUQ5. B-score at 10 µM. actives 0.39% (n = 300,000);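 active means B-score over 3 SD under the library average, no early fluorescence shift, positive overall ratio signal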
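System: stable TRPC4beta/mu-opioid receptor HEK293 cells; Dosing: single-point compound dosing; Measured by: Fluo4 Ca2+ flux fluorescence; Read-out basis: per-well B score of integrated baseline-normalized Fluo4 ratio.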
TRPC6 act – mouse TRPC6 channel activators, primary screen, cell-based, HEK293, membrane potential dye; Short transient receptor potential channel 6 (Mus musculus), Q61143; HEK293-TRPC6 membrane potential dye fluorescence; stronger effect = higher value; B-score at 10 µM; actives 0.13% (n = 310,000); AID 2550, 2010;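 active means B-score of the integrated fluorescence ratio above library mean plus 3 SD, and starting fluorescence ratio within library mean plus 5 SD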;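 further: higher score means more depolarization so channel activation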
TRPC4 spec 2 – second selectivity test of TRPC6 inhibitors: effect on mouse TRPC4; shares compounds with TRPC6 inhibitor; HEK293 TRPC4/MOR, membrane potential dye fluorescence; channel activated by saturating DAMGO dose; inhibition, % at 10 µM; actives 42% (n = 920); AID 2776;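 active means compounds whose fluorescence signal differed from control wells by over 3 SD, either direction, in both duplicate plates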
TRPC4 spec – mouse TRPC4 modulation by TRPC6 hits, confirmation, selectivity assay for TRPC6 inhibitor project, cell-based, HEK293 TRPC4/mu-opioid, membrane potential dye; shares compounds with TRPC6 inhibitor; membrane potential fluorescence; activity change, negative = inhibition, % at 10 µM; actives 61% (n = 920);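 active means rise or fall in signal beyond 3 SD of buffer-only wells in both replicate plates, either sign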;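 further: integrated kinetic ratio of fluorescence range over baseline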
HEK293 MPD ctr 2-1 – nonspecific membrane potential effects, parental HEK293, confirmation, counter-screen for TRPC6 inhibitor project, cell-based, second counter screen. shares compounds with TRPC6 inhibitor. parental HEK293 membrane potential dye fluorescence; maximal acetylcholine challenge after compound addition. signal change vs control, % at 10 µM. actives 31% (n = 920);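 active means membrane potential signal moving either way by over 3 SD of the maximum-effect control, in both duplicate plates, meaning non-specific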
HEK293 MPD ctr-1 – membrane potential modulation in parental HEK293, confirmation, counter-screen for TRPC6 inhibitor project, cell-based | shares compounds with TRPC6 inhibitor | parental HEK293 membrane potential dye fluorescence | membrane potential signal change, % at 10 µM | actives 60% (n = 920) | AID 2780, 2010;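 active means membrane potential signal shifting up or down by more than 3 SD of buffer-only wells, on both duplicate plates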
HEK293 MPD ctr-2 – parental HEK293 membrane potential modulation, confirmation, counter-screen for TRPC6 modulator project, cell-based; shares compounds with TRPC6 inhibitor; actives 51% (n = 2,400); membrane potential signal change, % at 10 µM; membrane potential dye fluorescence;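 active means membrane potential signal moves up or down beyond 5 SD from buffer-only wells, on both duplicate plates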
HEK293 MPD ctr 2-2 – parental HEK293 nonspecific activity of TRPC6 modulators, second screen. shares compounds with TRPC6 inhibitor. membrane potential dye fluorescence; after compound, maximal acetylcholine stimulation. inhibition, % at 10 µM. actives 14% (n = 2,400). AID 488926;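 active means membrane potential signal drops by more than 5 SD from the mean control signal, in both duplicate plates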;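 further: plate controls were acetylcholine ECmax control wells for no effect and buffer only wells for full effect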
TRPC4/MOR mod – TRPC4 modulation by TRPC6 hit compounds, confirmation, selectivity assay for TRPC6 modulator project, cell-based, HEK293 TRPC4/mu-opioid, membrane potential dye, mouse. membrane potential fluorescence. percent change from control (negative = decrease, positive = increase), % at 10 µM. shares compounds with TRPC6 inhibitor. AID 488927, 2010. actives 69% (n = 2,400);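 active means membrane potential signal moved up or down beyond 5 SD of buffer control wells, in both duplicate plates, actives on both sides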;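 further: plate controls were assay buffer wells for no effect and DAMGO maximal-effect wells for full effect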
TRPC4/MOR inh 2 – second check of whether TRPC6 modulators also affect mouse TRPC4. inhibition, % at 10 µM. shares compounds with TRPC6 inhibitor. AID 488928. HEK293 TRPC4/mu-opioid, membrane potential dye fluorescence; stimulated with maximal-effect DAMGO. actives 55% (n = 2,400);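 active means drop in membrane potential signal beyond 5 SD of the control wells in both duplicate plates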;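 further: TRPC4 counter screen for TRPC6 hits run under conditions tuned for TRPC6 not TRPC4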
TRPC6 block conf – mouse TRPC6 channel inhibitors, confirmation, HEK293 cells, membrane potential dye, duplicate; shares compounds with TRPC6 inhibitor; ACh-evoked depolarization; inhibition, % at 10 µM; actives 43% (n = 3,300); AID 488960, 2010;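 active means fluorescence ratio falls more than 5 SD below the full-stimulation control mean, in both duplicate runs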;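 further: integrated fluorescence ratio of peak minus minimum over baseline after agonist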
TRPC6 act conf – mouse TRPC6 channel activators, confirmation, HEK293 cells, membrane potential dye, duplicate; HEK293-TRPC6 membrane potential dye fluorescence, FDSS; actives 11% (n = 2,800); activation, % at 10 µM; shares compounds with TRPC6 inhibitor;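 active means ratio signal rise beyond 5 SD above unstimulated control wells' mean, seen in both duplicate runs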;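 further: plate controls were buffer EC0 wells for no effect and acetylcholine ECmax response for full effect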
An asterisk follows results filed as active. In the library only some 2.3% were active in any assay of this set; here they are far more common.

Results for Cc1ccc(C(=O)Nc2cccc(C(=O)N/N=C/c3ccc(F)cc3)c2)cc1 ?
TRPC6 inhibitor: -6*; TRPC4 agonist: inactive; TRPC4 PAM: inactive; TRPC4 block: inactive; TRPC6 act: inactive; HEK293 MPD ctr-2: inactive; HEK293 MPD ctr 2-2: inactive; TRPC4/MOR mod: inactive; TRPC4/MOR inh 2: inactive; TRPC6 block conf: inactive; TRPC6 act conf: inactive

How did Cc1cc(NC2CCCCC2)n2c(n1)nc1ccccc12 do in these assays?
TRPC6 inhibitor: -5.5*; TRPC4 agonist: inactive; TRPC4 PAM: inactive; TRPC4 block: inactive; TRPC6 act: inactive; HEK293 MPD ctr-2: inactive; HEK293 MPD ctr 2-2: inactive; TRPC4/MOR mod: inactive; TRPC4/MOR inh 2: inactive; TRPC6 block conf: inactive; TRPC6 act conf: inactive

Results for Cc1cc2c3c(ccc(C)c3n1)N=CN2c1ccccc1 ?
TRPC6 inhibitor: -8.1*; TRPC4 agonist: inactive; TRPC4 PAM: inactive; TRPC4 block: inactive; TRPC6 act: inactive; HEK293 MPD ctr-2: -240%*; HEK293 MPD ctr 2-2: 77%*; TRPC4/MOR mod: -46%*; TRPC4/MOR inh 2: 66%*; TRPC6 block conf: 52%*; TRPC6 act conf: inactive

Results for COc1cc(CN2CCN(C(=O)c3cccc4ccccc34)CC2)cc(OC)c1OC ?
TRPC6 inhibitor: inactive; TRPC4 agonist: inactive; TRPC4 PAM: inactive; TRPC4 block: inactive; TRPC6 act: inactive

Results for O=C(Cn1cccc1C(=O)c1ccccc1)NCc1ccccc1Cl ?
TRPC6 inhibitor: -5.1*; TRPC4 agonist: inactive; TRPC4 PAM: inactive; TRPC4 block: inactive; TRPC6 act: inactive; HEK293 MPD ctr-2: inactive; HEK293 MPD ctr 2-2: inactive; TRPC4/MOR mod: inactive; TRPC4/MOR inh 2: inactive; TRPC6 block conf: inactive; TRPC6 act conf: inactive

Results for O=C(CCS(=O)(=O)c1ccccc1)NC1CCCCC1 ?
TRPC6 inhibitor: inactive; TRPC4 agonist: inactive; TRPC4 PAM: inactive; TRPC4 block: inactive; TRPC6 act: inactive

Results for CCOc1ccc(S(=O)(=O)N2CCc3cc(OC)c(OC)cc3C2)cc1 ?
TRPC6 inhibitor: inactive; TRPC4 agonist: inactive; TRPC4 PAM: inactive; TRPC4 block: inactive; TRPC6 act: 12*; HEK293 MPD ctr-2: inactive; HEK293 MPD ctr 2-2: inactive; TRPC4/MOR mod: 10%*; TRPC4/MOR inh 2: inactive; TRPC6 act conf: 114%*

Results for Cn1ccnc1C1CCCCN1Cc1nc(-c2ccc3c(c2)OCO3)no1 (centres undefined) ?
TRPC6 inhibitor: -5.3*; TRPC4 agonist: inactive; TRPC4 PAM: inactive; TRPC4 block: inactive; TRPC6 act: inactive; HEK293 MPD ctr-2: 184%*; HEK293 MPD ctr 2-2: 62%*; TRPC4/MOR mod: 44%*; TRPC4/MOR inh 2: 40%*; TRPC6 block conf: 48%*

Results for N=c1c(C(=O)NCc2ccc(F)cc2)cc2c(=O)n3ccccc3nc2n1Cc1cccnc1 ?
TRPC6 inhibitor: -5.8*; TRPC4 agonist: inactive; TRPC4 PAM: inactive; TRPC4 block: inactive; TRPC6 act: inactive; HEK293 MPD ctr-2: inactive; HEK293 MPD ctr 2-2: inactive; TRPC4/MOR mod: -34%*; TRPC4/MOR inh 2: inactive; TRPC6 block conf: 52%*; TRPC6 act conf: inactive

How did COc1ccc(N2CCN(C(=O)CNC(=O)c3ccco3)CC2)cc1 do in these assays?
TRPC6 inhibitor: inactive; TRPC4 agonist: inactive; TRPC4 PAM: inactive; TRPC4 block: inactive; TRPC6 act: inactive

Results for CCOC(=O)N1CCN(CC(O)COc2c(C)cccc2C)CC1 (centres undefined) ?
TRPC6 inhibitor: inactive; TRPC4 agonist: inactive; TRPC4 PAM: inactive; TRPC4 block: inactive; TRPC6 act: inactive

Results for Cc1ccc(CNC(=O)c2cc3cc(Br)ccc3oc2=N)cc1 ?
TRPC6 inhibitor: inactive; TRPC4 agonist: inactive; TRPC4 PAM: inactive; TRPC4 block: inactive; TRPC6 act: inactive
